These results are taken from ChEMBL document CHEMBL1129967, “3'-Chloro-3 alpha-(diphenylmethoxy)tropane but not 4'-chloro-3 alpha-(diphenylmethoxy)tropane produces a cocaine-like behavioral profile” (J Med Chem, 1997).

Experiment [1] addresses T1, Sodium-dependent dopamine transporter (Rattus norvegicus, UniProt P23977). Briefly: Displacement of [3H]WIN-35428 binding to the dopamine transporter (DAT) in Rat Caudate Putamen.
The target in experiment [2] is T2, Muscarinic acetylcholine receptor M1 (Rattus norvegicus, UniProt P08482).
T2 sequence (P08482 whole entry): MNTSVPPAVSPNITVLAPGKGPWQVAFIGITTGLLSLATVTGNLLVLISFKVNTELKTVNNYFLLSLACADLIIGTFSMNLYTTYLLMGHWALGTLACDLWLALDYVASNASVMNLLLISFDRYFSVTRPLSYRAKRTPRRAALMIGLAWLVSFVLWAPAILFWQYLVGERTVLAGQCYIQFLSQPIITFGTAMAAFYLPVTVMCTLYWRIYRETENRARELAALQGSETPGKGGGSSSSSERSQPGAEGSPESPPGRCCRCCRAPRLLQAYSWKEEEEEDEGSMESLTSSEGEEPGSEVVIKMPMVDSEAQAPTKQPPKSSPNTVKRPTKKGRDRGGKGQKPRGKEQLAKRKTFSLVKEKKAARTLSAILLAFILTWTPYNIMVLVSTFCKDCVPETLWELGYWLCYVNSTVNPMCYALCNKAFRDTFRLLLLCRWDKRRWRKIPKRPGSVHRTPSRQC
Description: Displacement of [3H]pirenzepine binding at Muscarinic acetylcholine receptor M1 in rat brain P2 membranes. In kind it is cell membranes, Membrane. The procedure, abridged: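 Rat brain P2 membranes (0.3 mg protein) in 50 mM Tris-HCl pH 7.4 with 5 mM MgCl2 and 5 nM [3H]pirenzepine. Nine competitor concentrations (0.03–300 nM), 60 min at 37 °C, filtered. Nonspecific binding defined with 10 μM QNB.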

The target in experiment [3] is Norepinephrine transporter (Rattus norvegicus) (UniProt Q9WTR4). Briefly: Percent inhibition at 10 uM for displacement of [3H]- desmethylimipramine binding at the norepinephrine transporter (NET) in rat cortex. The procedure, abridged:
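Run by a contract screening service under a published method: [3H]desmethylimipramine at 3.0 nM final concentration.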
(In a radioligand displacement assay an active substance lowers the binding of a labelled ligand.)

For experiment [4], the target named is T1, Sodium-dependent dopamine transporter. Description: [3H]-Dopamine uptake inhibition in rat caudate putamen. Format: functional, tissue-based. In a few lines:
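Rat caudate putamen chopped into 225 μm slices, in oxygenated Krebs-HEPES at 37 °C. Filtered, tracer extracted with methanol/HCl and counted; filter blank subtracted. IC50 from the linear portion of the concentration–response curve by linear regression.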

The target in experiment [5] is Sodium-dependent serotonin transporter (Rattus norvegicus) (UniProt P31652). Description: Percent inhibition at 10 uM for displacement of [3H]- citalopram binding at the serotonin transporter (5HTT). In a few lines:
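Run by a contract screening service under a published method: [3H]citalopram at 0.7 nM final concentration.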

Experiment [6] addresses Sodium-dependent dopamine transporter (Rattus norvegicus) (UniProt P23977). Briefly: Selectivity ratio for [3H]-DA uptake inhibition to DAT binding. Format: functional.

Sequence of Sodium-dependent dopamine transporter (Rattus norvegicus) (P23977 whole entry): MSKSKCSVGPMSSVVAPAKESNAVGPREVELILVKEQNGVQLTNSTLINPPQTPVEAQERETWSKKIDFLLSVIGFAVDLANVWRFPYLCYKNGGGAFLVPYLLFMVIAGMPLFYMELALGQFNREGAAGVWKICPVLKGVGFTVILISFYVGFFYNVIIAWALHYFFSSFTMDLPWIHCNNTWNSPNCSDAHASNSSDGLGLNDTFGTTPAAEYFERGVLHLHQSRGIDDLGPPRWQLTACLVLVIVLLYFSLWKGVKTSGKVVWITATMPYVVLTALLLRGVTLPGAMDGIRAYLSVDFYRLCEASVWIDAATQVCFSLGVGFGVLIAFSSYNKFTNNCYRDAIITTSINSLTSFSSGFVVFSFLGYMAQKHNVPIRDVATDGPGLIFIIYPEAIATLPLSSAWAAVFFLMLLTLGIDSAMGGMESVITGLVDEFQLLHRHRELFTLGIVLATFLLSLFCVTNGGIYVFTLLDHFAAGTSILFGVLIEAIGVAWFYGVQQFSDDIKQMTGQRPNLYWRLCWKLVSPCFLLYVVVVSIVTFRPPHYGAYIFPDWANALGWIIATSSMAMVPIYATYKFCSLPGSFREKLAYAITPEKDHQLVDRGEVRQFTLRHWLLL
T1 sequence (P23977 whole entry): as above
Sequence of Norepinephrine transporter (Rattus norvegicus) (Q9WTR4 as listed by the source): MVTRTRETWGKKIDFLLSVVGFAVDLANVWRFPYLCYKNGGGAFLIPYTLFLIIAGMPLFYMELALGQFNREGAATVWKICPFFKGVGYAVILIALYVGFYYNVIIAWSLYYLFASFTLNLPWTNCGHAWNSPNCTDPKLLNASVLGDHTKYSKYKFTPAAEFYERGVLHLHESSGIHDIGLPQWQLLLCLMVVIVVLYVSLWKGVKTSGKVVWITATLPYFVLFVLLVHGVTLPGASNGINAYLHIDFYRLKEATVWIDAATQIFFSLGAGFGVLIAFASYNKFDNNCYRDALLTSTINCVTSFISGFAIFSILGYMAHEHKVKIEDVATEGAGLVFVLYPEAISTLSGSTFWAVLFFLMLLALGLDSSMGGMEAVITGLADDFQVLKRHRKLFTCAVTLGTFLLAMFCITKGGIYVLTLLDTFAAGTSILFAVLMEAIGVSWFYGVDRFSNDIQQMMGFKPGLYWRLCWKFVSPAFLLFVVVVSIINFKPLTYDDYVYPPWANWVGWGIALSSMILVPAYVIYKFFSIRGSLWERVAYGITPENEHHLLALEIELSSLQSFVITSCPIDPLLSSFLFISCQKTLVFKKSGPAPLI
Sequence of Sodium-dependent serotonin transporter (Rattus norvegicus) (P31652 whole entry): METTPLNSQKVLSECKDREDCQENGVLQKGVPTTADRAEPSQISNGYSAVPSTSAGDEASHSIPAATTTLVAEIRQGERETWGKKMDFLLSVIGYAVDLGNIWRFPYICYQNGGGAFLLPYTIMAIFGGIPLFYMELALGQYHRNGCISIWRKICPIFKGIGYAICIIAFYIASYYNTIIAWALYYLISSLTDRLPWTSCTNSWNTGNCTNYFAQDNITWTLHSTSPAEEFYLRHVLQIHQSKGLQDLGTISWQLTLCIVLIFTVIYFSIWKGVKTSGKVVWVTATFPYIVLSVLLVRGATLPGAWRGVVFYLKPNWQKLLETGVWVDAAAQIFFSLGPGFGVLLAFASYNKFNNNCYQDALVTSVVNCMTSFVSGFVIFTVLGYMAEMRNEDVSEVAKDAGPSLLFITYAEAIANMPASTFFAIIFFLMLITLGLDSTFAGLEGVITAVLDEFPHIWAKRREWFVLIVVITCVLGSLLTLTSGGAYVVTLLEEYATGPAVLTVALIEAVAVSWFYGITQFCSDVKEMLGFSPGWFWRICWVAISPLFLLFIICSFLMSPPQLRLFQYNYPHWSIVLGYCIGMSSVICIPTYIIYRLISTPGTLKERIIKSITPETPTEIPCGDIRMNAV

Usually Ki stands for a measure of affinity in units of concentration, obtained from inhibition or displacement. Read a high Ki as lower affinity. The IC50 is the concentration needed to halve the response being measured. For the compound `CN1[C@@H]2CC[C@H]1C[C@@H](OC(c1cccc(F)c1)c1cccc(F)c1)C2`, the Ki in experiment [1] was determined as 47.4 nM; in experiment [2], 0.85 nM. In addition, the I was found to be 75.6% in experiment [3] and 72.6% in experiment [5]. This compound gave an IC50 in experiment [4] of 407 nM. Further, in experiment [6], the Selectivity ratio was 8.6.

Compound `CN1C2CCC1CC(OC(c1ccccc1)c1ccc(Cl)cc1)C2` (configuration not stated) came in with a Ki in experiment [2] of 1.48 nM. The I amounted to 32% in experiment [3] and 34% in experiment [5]. For the same compound, the Selectivity ratio in experiment [6] was 3.8.

For `CN1[C@@H]2CC[C@H]1C[C@@H](OC(c1ccccc1)c1cccc(C(F)(F)F)c1)C2` (some centres not stated), the Ki in experiment [1] was 187 nM; in experiment [2] it was 2.52 nM. In addition, the I stood at 78.5% in experiment [3] and 59.8% in experiment [5]. The compound also showed an IC50 in experiment [4] of 457 nM. In addition, the Selectivity ratio in experiment [6] came out at 2.4.

As for `CN1[C@@H]2CC[C@H]1C[C@@H](OC(c1ccccc1)c1cccc(Cl)c1)C2` (some centres not stated), the Ki in experiment [1] came to 21.6 nM; in experiment [2], 0.98 nM. In addition, the I in experiment [3] is 74.7%; in experiment [5] it was 24.5%. Besides, the IC50 in experiment [4] was 228 nM. In addition, in experiment [6], the Selectivity ratio was 10.6.

Take `CN1[C@@H]2CC[C@H]1C[C@@H](OC(c1ccccc1)c1ccccc1N)C2` (some centres not stated) [AMINOBENZTROPINE]: the Ki in experiment [1] was 1840 nM; in experiment [2], 1.12 nM. Also, the I in experiment [3] was found to be 14%; in experiment [5], 16%. The compound also displayed an IC50 in experiment [4] of 373 nM. The Selectivity ratio in experiment [6] stood at 0.2.

As to `Cc1ccccc1C(O[C@H]1C[C@H]2CC[C@@H](C1)N2C)c1ccccc1` (some centres not stated), the Ki in experiment [1] is 309 nM; in experiment [2] it was 0.5 nM. The I in experiment [3] worked out at 66.5%; in experiment [5], 35.7%. The compound also displayed an IC50 in experiment [4] of 1200 nM. Moreover, the Selectivity ratio in experiment [6] came to 3.9.

`CN1[C@@H]2CC[C@H]1C[C@@H](OC(c1ccccc1)c1ccccc1F)C2` (some centres not stated): the Ki was 50 nM in experiment [1] and 0.43 nM in experiment [2]. Moreover, the I in experiment [3] came out at 17.8%; in experiment [5], 22.3%. The compound also registered an IC50 in experiment [4] of 140 nM. For the same compound, in experiment [6], the Selectivity ratio came out at 2.8.

Consider `CN1[C@@H]2CC[C@H]1C[C@@H](OC(c1ccccc1)c1ccccc1Cl)C2` (some centres not stated), for which the Ki amounted to 228 nM in experiment [1] and 0.41 nM in experiment [2]. For the same compound, the values for the I in experiment [3] and in experiment [5] were 76.1% and 55.4%, respectively. In experiment [4], this compound displayed an IC50 of 997 nM. For the same compound, the Selectivity ratio in experiment [6] came to 4.4.

Turning to `CN1[C@@H]2CC[C@H]1C[C@@H](OC(c1ccccc1)c1cccc(F)c1)C2` (some centres not stated), the Ki amounted to 68.5 nM in experiment [1] and 0.6 nM in experiment [2]. Besides, the I in experiment [3] was determined as 82.4%; in experiment [5] it was 42.2%. This compound also had an IC50 in experiment [4] of 250 nM. The Selectivity ratio in experiment [6] is 3.7.
